According to ChEMBL document CHEMBL1156201, “2-MeS-beta,gamma-CCl2-ATP is a potent agent for reducing intraocular pressure” (J Med Chem, 2010):
The source made the active and inactive calls. The rule behind the calls is not given here.

How the values were obtained:
Oryctolagus cuniculus [1] = species on record: Oryctolagus cuniculus; assay: Antihypertensive activity in New Zealand rabbit assessed as reduction in intraocular pressure at 100 uM after 8 hrs relative to control; assay type: functional
Summary of the method: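 Male New Zealand white rabbits (2.5 ± 0.5 kg). 100 μM, 10 μL applied unilaterally to the cornea; contralateral eye got the same volume of saline (0.9% NaCl). IOP read by rebound tonometer without anesthetic, twice before dosing, then followed up to 8 h. Blinded design. Mean ± SEM of 8–10 independent experiments.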

[2] = Chemical stability assessed as enzymatic stability at 100 uM after 20 mins in presence of human NTPDase1; assay type: physicochemical
Summary of the method: (§1)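 Crude extracts of COS-7 cells transiently transfected with the NTPDase. Extract preincubated 3 min at 37 °C in Tris-Ringer buffer, pH 7.4. Substrate added at 100 μM final; reaction stopped at 20 min with malachite green. Released Pi read at 630 nm. Activity of untransfected-cell extract subtracted.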

[3] = Chemical stability assessed as enzymatic stability at 100 uM after 20 mins in presence of human NTPDase3; assay type: physicochemical; summary of the method: as §1
Serum = assay: Half life in human serum; assay type: ADME, cell-free
Summary of the method: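 Serum came from healthy volunteers' blood, held 12 h at 4 °C, centrifuged and stored at −80 °C. Nucleotide (4.5 μL of 40 mM stock) was incubated with 180 μL serum plus 540 μL RPMI-1640 at 37 °C for up to 24 h, sampled at 0.5–12 h intervals. Samples were heat-stopped at 80 °C, cleaned up by extraction and anion-exchange, then analysed by HPLC. Hydrolysis rate came from peak-area change over time.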

[4] = Chemical stability assessed as enzymatic stability at 100 uM after 20 mins in presence of human NPP3; assay type: physicochemical
Summary of the method: (§2)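 Human NPP1 or NPP3 extract was preincubated 3 min at 37 °C in 1 mM CaCl2, 140 mM NaCl, 5 mM KCl, 50 mM Tris pH 8.5. Nucleotide was added at 100 μM final. After 20 min the reaction was quenched into ice-cold 1 M perchloric acid and neutralised with KOH. Degradation was read by reverse-phase HPLC (TBA/EDTA/phosphate, pH 7.0).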

[5] = Chemical stability assessed as enzymatic stability at 100 uM after 20 mins in presence of human NTPDase2; assay type: physicochemical; summary of the method: as §1
[6] = Association constant pKa of the compound; assay type: physicochemical
P2Y purinoceptor 1 = P2Y purinoceptor 1 (Meleagris gallopavo, UniProt P49652); assay: Agonist activity at turkey P2Y1 receptor expressed in human […] receptor assessed as induction of intracellular calcium mobilization; assay type: functional, cell-based
[7] = Chemical stability assessed as enzymatic stability at 100 uM after 20 mins in presence of human NTPDase8; assay type: physicochemical; summary of the method: as §1
[8] = Chemical stability assessed as enzymatic stability at 100 uM after 20 mins in presence of human NPP1; assay type: physicochemical; summary of the method: as §2
Oryctolagus cuniculus [9] = species on record: Oryctolagus cuniculus; assay: Antihypertensive activity in New Zealand rabbit assessed as reduction in intraocular pressure at 1 nM to 100 uM after 8 hrs relative to control; assay type: functional, Eye
Summary of the method: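 Male New Zealand white rabbits (2.5 ± 0.5 kg). 10 μL of 1 nM–100 μM solution instilled unilaterally on the cornea; contralateral eye got saline (0.9% NaCl, vehicle). IOP read by rebound tonometer without anesthetic, twice before dosing. Maximal response at each dose was plotted against concentration and fitted for pD2; EC50 taken as antilog of −pD2. One dose per animal per day, washout ≥2 days. Experimenter blinded.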

[10] = Chemical stability assessed as half life of hydrolysis at pH 1.4; assay type: physicochemical; conditions: buffer
Summary of the method: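 Analogue (1.5 mg) in 0.2 M HCl/KCl buffer (0.8 mL), adjusted to pH 1.4, held at 37 °C for 1–31 days. Sampled at 1–24 h intervals and analysed by reverse-phase HPLC. Half-life derived from peak integration over time.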

P2Y purinoceptor 1, sequence (P49652 whole entry): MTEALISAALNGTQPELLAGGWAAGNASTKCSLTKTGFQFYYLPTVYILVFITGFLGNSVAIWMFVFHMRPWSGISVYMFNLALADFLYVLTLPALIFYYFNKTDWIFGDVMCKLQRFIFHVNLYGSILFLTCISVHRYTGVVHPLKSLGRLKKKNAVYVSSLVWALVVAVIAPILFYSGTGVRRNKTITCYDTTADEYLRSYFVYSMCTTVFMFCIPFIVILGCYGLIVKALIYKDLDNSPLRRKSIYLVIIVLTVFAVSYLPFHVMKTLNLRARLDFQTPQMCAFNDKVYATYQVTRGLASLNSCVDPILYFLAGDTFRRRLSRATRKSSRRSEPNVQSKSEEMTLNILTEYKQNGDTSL

| SMILES | Activity (Oryctolagus cuniculus [1]; Eye) | Activity [2] | Activity [4] | Activity [5] | pKa [6] | EC50 (P2Y purinoceptor 1; read-out: EC50) | Activity [7] | Activity [8] | also measured |
| --- | --- | --- | --- | --- | --- | --- | --- | --- | --- |
| CSc1nc(N)c2ncn([C@@H]3O[C@H](COP(=O)(O)OP(=O)(O)C(F)(F)P(=O)(O)O)[C@@H](O)[C@H]3O)c2n1 | inactive | 2.6% | 0.5% | 1.1% | 7 | 760 nM | 5.2% | 6.2% | Activity [3]: 2.6%; t1/2 (Serum): 12.4 h |
| CSc1nc(N)c2ncn([C@@H]3O[C@H](COP(=O)(O)OP(=O)(O)C(Cl)(Cl)P(=O)(O)O)[C@@H](O)[C@H]3O)c2n1 | – | 0.5% | 1.9% | 0.5% | 7 | 9540 nM | – | 5.8% | Activity (Oryctolagus cuniculus [1]): 32% |
| CSc1nc(N)c2ncn([C@@H]3O[C@H](COP(=O)(O)C(Cl)(Cl)P(=O)(O)O)[C@@H](O)[C@H]3O)c2n1 | Active | – | 1.8% | 1.7% | 7 | 3100 nM | – | 3.3% | pD2 (Oryctolagus cuniculus [9]): 4.5 |
| CSc1nc(N)c2ncn([C@@H]3O[C@H](COP(=O)(O)C(F)(F)P(=O)(O)O)[C@@H](O)[C@H]3O)c2n1 | Active | 1.3% | – | 2.4% | 7 | 980 nM | 0.1% | 3.9% | pD2 (Oryctolagus cuniculus [9]): 5.1 |
| BP(=O)(OC[C@H]1O[C@@H](n2cnc3c(N)ncnc32)[C@H](O)[C@@H]1O)OP(=O)(O)CP(=O)(O)O (stereo not given in full) | – | – | – | – | 8.4 | – | – | – | half-life [10]: 19 h |
| BP(=O)(OC[C@H]1O[C@@H](n2cnc3c(N)nc(SC)nc32)[C@H](O)[C@@H]1O)OP(=O)(O)CP(=O)(O)O (stereo not given in full) | – | – | – | – | 8.4 | – | – | – | half-life [10]: 14.5 h |
| CSc1nc(N)c2ncn([C@@H]3O[C@H](COP(=O)(O)OP(=O)(O)CP(=O)(O)O)[C@@H](O)[C@H]3O)c2n1 | – | – | – | – | – | – | – | – | Activity (Oryctolagus cuniculus [1]): 32%; t1/2 [10]: 65 h; pD2 (Oryctolagus cuniculus [9]): 4.5 |
| BP(=O)(OC[C@H]1O[C@@H](n2cnc3c(N)nc(SC)nc32)[C@H](O)[C@@H]1O)OP(=O)(O)C(F)(F)P(=O)(O)O (stereo in doubt; 10A) | – | 1% | 10% | 1.8% | 7 | – | 1.7% | 4% | Activity [3]: 4.4%; EC50 (P2Y purinoceptor 1): Not Active |
| BP(=O)(OC[C@H]1O[C@@H](n2cnc3c(N)nc(SC)nc32)[C@H](O)[C@@H]1O)OP(=O)(O)C(F)(F)P(=O)(O)O (stereo in doubt; 10B) | – | 0.4% | 3.2% | 0.9% | – | 2130 nM | – | 3.4% | – |
| BP(=O)(OC[C@H]1O[C@@H](n2cnc3c(N)ncnc32)[C@H](O)[C@@H]1O)OP(=O)(O)C(Cl)(Cl)P(=O)(O)O (stereo in doubt; 11A) [listing 1 of 2 here] | – | 5.5% | – | 1.3% | 7 | – | 4.4% | 5.3% | Activity [3]: 2.6%; EC50 (P2Y purinoceptor 1): Not Active |
| BP(=O)(OC[C@H]1O[C@@H](n2cnc3c(N)ncnc32)[C@H](O)[C@@H]1O)OP(=O)(O)C(Cl)(Cl)P(=O)(O)O (stereo in doubt; 11A) [listing 2 of 2 here] | inactive | – | – | – | – | – | – | – | – |
| BP(=O)(OC[C@H]1O[C@@H](n2cnc3c(N)ncnc32)[C@H](O)[C@@H]1O)OP(=O)(O)C(Cl)(Cl)P(=O)(O)O (stereo in doubt; 11B) [listing 1 of 2 here] | – | 3.2% | – | 1.4% | – | – | 4% | 3.3% | Activity [3]: 3.1%; EC50 (P2Y purinoceptor 1): Not Active |
| BP(=O)(OC[C@H]1O[C@@H](n2cnc3c(N)ncnc32)[C@H](O)[C@@H]1O)OP(=O)(O)C(Cl)(Cl)P(=O)(O)O (stereo in doubt; 11B) [listing 2 of 2 here] | Active | – | – | – | – | – | – | – | – |
| BP(=O)(OC[C@H]1O[C@@H](n2cnc3c(N)nc(SC)nc32)[C@H](O)[C@@H]1O)OP(=O)(O)C(Cl)(Cl)P(=O)(O)O (stereo in doubt; 12A) [listing 1 of 2 here] | – | 0.7% | 5% | 1.5% | 7 | 570 nM | – | 0.7% | Activity [3]: 0.3% |
| BP(=O)(OC[C@H]1O[C@@H](n2cnc3c(N)nc(SC)nc32)[C@H](O)[C@@H]1O)OP(=O)(O)C(Cl)(Cl)P(=O)(O)O (stereo in doubt; 12A) [listing 2 of 2 here] | Active | – | – | – | – | – | – | – | – |
| BP(=O)(OC[C@H]1O[C@@H](n2cnc3c(N)nc(SC)nc32)[C@H](O)[C@@H]1O)OP(=O)(O)C(Cl)(Cl)P(=O)(O)O (stereo in doubt; 12B) [listing 1 of 2 here] | – | – | – | – | – | 1200 nM | 1.8% | 4% | – |
| BP(=O)(OC[C@H]1O[C@@H](n2cnc3c(N)nc(SC)nc32)[C@H](O)[C@@H]1O)OP(=O)(O)C(Cl)(Cl)P(=O)(O)O (stereo in doubt; 12B) [listing 2 of 2 here] | Active | – | – | – | – | – | – | – | – |
| Nc1ncnc2c1ncn2[C@@H]1O[C@H](COP(=O)(O)OP(=O)(O)OP(=O)(O)O)[C@@H](O)[C@H]1O [ADENOSINE TRIPHOSPHATE] | – | – | – | – | – | – | – | – | t1/2 (Serum): 4.9 h |
